Measured values reported in ChEMBL document CHEMBL1123921, “Quinolonecarboxylic acids. 2. Synthesis and antibacterial evaluation of 7-oxo-2,3-dihydro-7H-pyrido[1,2,3-de][1,4]benzothiazine-6-carboxylic acids” (J Med Chem, 1987).
Values after ≈ are worked out from the molar mass of the structure shown.

Assays:
Assay type in all cases: functional
Morganella morganii = assay: In vitro antibacterial activity against clinical isolates of Proteus morganii 27 (gram negative) by agar dilution assay.
How it was run: (§1)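 Agar dilution on Isosensitest agar; compound incorporated by twofold serial dilution. Overnight broth cultures delivered by multipoint inoculator at 10⁵ CFU per point. Plates read after 18 h at 37 °C. MIC taken as the lowest concentration giving complete growth inhibition.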

Escherichia coli = assay: In vitro antibacterial activity against clinical isolates of Escherichia coli 15 (gram negative) by agar dilution assay.; how it was run: as §1
Staphylococcus aureus = assay: In vitro antibacterial activity against clinical isolates of Staphylococcus aureus 18773 (gram-positive) by agar dilution assay.; how it was run: as §1
Pseudomonas aeruginosa = assay: In vitro antibacterial activity against clinical isolates of Pseudomonas aeruginosa 2437 (gram negative) by agar dilution assay.; how it was run: as §1
Enterobacter cloacae = assay: In vitro antibacterial activity against clinical isolates of Enterobacter cloacae 041 (gram negative) by agar dilution assay.; how it was run: as §1
Klebsiella pneumoniae = assay: In vitro antibacterial activity against clinical isolates of Klebsiella pneumoniae-4 (gram negative) by agar dilution assay.; how it was run: as §1

Row | SMILES | MIC (Morganella morganii) [µg/mL] | MIC (Escherichia coli) [µg/mL] | MIC (Staphylococcus aureus) [µg/mL] | MIC (Pseudomonas aeruginosa) [µg/mL] | MIC (Enterobacter cloacae) [µg/mL] | MIC (Klebsiella pneumoniae) [µg/mL]
1 | O=C(O)c1cn2c3c(ccc(C(F)(F)F)c3c1=O)SCC2 | > 50 | > 50 | > 50 | 100 (≈ 317 µM) | > 50 | > 50
2 | O=C(O)c1cn2c3c(cc(F)cc3c1=O)SCC2 | 3.12 (≈ 11.8 µM) | 0.78 (≈ 2.94 µM) | 6.25 (≈ 23.6 µM) | 50 (≈ 188 µM) | 6.25 (≈ 23.6 µM) | 3.12 (≈ 11.8 µM)
3 | CN1CCN(c2cc3c(=O)c(C(=O)O)cn4c3c(c2Cl)SCC4)CC1 | > 50 | > 50 | > 50 | 6.25 (≈ 16.5 µM) | > 50 | > 50
4 | O=C(O)c1cn2c3c(cc(F)c(N4CCCC4)c3c1=O)SCC2 | – | > 100 | > 100 | – | – | > 100
5 | O=C(O)c1cn2c3c(c(Cl)c(N4CCOCC4)cc3c1=O)SCC2 | > 50 | 6.25 (≈ 17 µM) | > 50 | 6.25 (≈ 17 µM) | > 50 | > 50
6 | O=C(O)c1cn2c3c(cc(N4CCN(CCO)CC4)cc3c1=O)SCC2 | > 50 | 100 (≈ 266 µM) | 100 (≈ 266 µM) | > 100 | – | –
7 | O=C(O)c1cn2c3c(cc(F)cc3c1=O)S(=O)(=O)CC2 | – | 100 (≈ 336 µM) | > 50 | > 50 | – | –
8 | CN1CCN(c2cc3c4c(c2)c(=O)c(C(=O)O)cn4CCS3)CC1 | 100 (≈ 289 µM) | 100 (≈ 289 µM) | 100 (≈ 289 µM) | > 100 | – | –
9 | O=C(O)c1cn2c3c(cc(N4CCNCC4)cc3c1=O)SCC2 | 50 (≈ 151 µM) | > 50 | > 50 | 50 (≈ 151 µM) | 50 (≈ 151 µM) | 50 (≈ 151 µM)
10 | CC1CN(c2c(F)cc3c(=O)c(C(=O)O)cn4c3c2SCC4)CC(C)N1 (stereo not drawn) | 25 (≈ 66.2 µM) | 6.25 (≈ 16.6 µM) | 3.12 (≈ 8.27 µM) | 100 (≈ 265 µM) | 3.12 (≈ 8.27 µM) | 6.25 (≈ 16.6 µM)
11 | O=C(O)c1cn2c3c(c(Cl)c(N4CCCC4)cc3c1=O)SCC2 | > 50 | > 50 | > 50 | > 50 | > 50 | > 50
12 | O=C(O)c1cn2c3c(cc(N4CCCC4)cc3c1=O)SCC2 | – | 50 (≈ 158 µM) | 50 (≈ 158 µM) | 100 (≈ 316 µM) | – | –
13 | O=C(O)c1cn2c3c(c(N4CCCC4)c(F)cc3c1=O)[S+]([O-])CC2 (stereo not drawn) | > 50 | 12.5 (≈ 35.7 µM) | 12.5 (≈ 35.7 µM) | > 50 | 50 (≈ 143 µM) | 25 (≈ 71.4 µM)
14 | O=C(O)c1cn2c3c(c(Cl)c(F)cc3c1=O)SCC2 | 6.25 (≈ 20.9 µM) | 0.39 (≈ 1.3 µM) | 0.39 (≈ 1.3 µM) | > 25 | 0.39 (≈ 1.3 µM) | 0.78 (≈ 2.6 µM)
15 | O=C(O)c1cn2c3c(c(N4CCSCC4)c(F)cc3c1=O)SCC2 | 6.25 (≈ 17.1 µM) | 3.12 (≈ 8.51 µM) | 0.78 (≈ 2.13 µM) | > 50 | 1.56 (≈ 4.26 µM) | 1.56 (≈ 4.26 µM)
16 | CC1COc2c(N3CCN(C)CC3)c(F)cc3c(=O)c(C(=O)O)cn1c23 (stereo not drawn) [OFLOXACIN] | 0.78 (≈ 2.16 µM) | 0.19 (≈ 0.526 µM) | 0.19 (≈ 0.526 µM) | 1.56 (≈ 4.32 µM) | 0.19 (≈ 0.526 µM) | 0.39 (≈ 1.08 µM)
17 | O=C(O)c1cn2c3c(c(N4CCCC4)c(F)cc3c1=O)SCC2 | 3.12 (≈ 9.33 µM) | 1.56 (≈ 4.67 µM) | < 0.39 | 3.12 (≈ 9.33 µM) | 1.56 (≈ 4.67 µM) | 1.56 (≈ 4.67 µM)
18 | O=C(O)c1cn2c3c(c(N4CCCC4)c(F)cc3c1=O)S(=O)(=O)CC2 | > 50 | 3.12 (≈ 8.52 µM) | 3.12 (≈ 8.52 µM) | > 50 | 25 (≈ 68.2 µM) | 25 (≈ 68.2 µM)

Row | SMILES | MIC (Morganella morganii) [µg/mL] | MIC (Escherichia coli) [µg/mL] | MIC (Staphylococcus aureus) [µg/mL] | MIC (Pseudomonas aeruginosa) [µg/mL] | MIC (Enterobacter cloacae) [µg/mL] | MIC (Klebsiella pneumoniae) [µg/mL]
19 | CCn1cc(C(=O)O)c(=O)c2cc(F)c(N3CCNCC3)cc21 [NORFLOXACIN] | 0.78 (≈ 2.44 µM) | 0.19 (≈ 0.595 µM) | 0.19 (≈ 0.595 µM) | 1.56 (≈ 4.89 µM) | 0.39 (≈ 1.22 µM) | 0.19 (≈ 0.595 µM)
20 | O=C(O)c1cn2c3c(cc(N4CCN(Cc5ccccc5)CC4)cc3c1=O)SCC2 | > 50 | 50 (≈ 119 µM) | 50 (≈ 119 µM) | > 50 | – | –
21 | O=C(O)c1cn2c3c(c(Cl)c(Cl)cc3c1=O)SCC2 | 1.56 (≈ 4.93 µM) | > 50 | 0.78 (≈ 2.47 µM) | > 50 | > 50 | 12.5 (≈ 39.5 µM)
22 | O=C(O)c1cn2c3c(c(Cl)c(F)cc3c1=O)S(=O)(=O)CC2 | – | > 50 | – | – | – | –
23 | O=C(O)c1cn2c3c(cc(N4CCOCC4)cc3c1=O)SCC2 | > 50 | > 50 | > 50 | 6.25 (≈ 18.8 µM) | > 50 | > 50
24 | O=C(O)c1cn2c3c(cc(F)c(Cl)c3c1=O)SCC2 | > 50 | > 50 | > 50 | > 50 | > 50 | > 50
25 | O=C(O)c1cn2c3c(cccc3c1=O)SCC2 | 12.5 (≈ 50.6 µM) | 6.25 (≈ 25.3 µM) | 25 (≈ 101 µM) | 50 (≈ 202 µM) | 25 (≈ 101 µM) | 25 (≈ 101 µM)
26 | O=C(O)c1cn2c3c(cc(N4CCCC4)c(Cl)c3c1=O)SCC2 | > 100 | > 100 | 100 (≈ 285 µM) | > 100 | – | > 100
27 | O=C(O)c1cn2c3c(cc(Cl)cc3c1=O)SCC2 | 6.25 (≈ 22.2 µM) | 3.12 (≈ 11.1 µM) | 25 (≈ 88.7 µM) | > 100 | 12.5 (≈ 44.4 µM) | 6.25 (≈ 22.2 µM)
28 | O=C(O)c1cn2c3c(c(Cl)c(N4CCNCC4)cc3c1=O)SCC2 | > 50 | > 50 | > 50 | > 50 | > 50 | > 50
29 | O=C(O)c1cn2c3c(cc(N4CCN(C(=O)C(F)(F)F)CC4)cc3c1=O)SCC2 | > 50 | > 50 | 50 (≈ 117 µM) | 100 (≈ 234 µM) | – | –
30 | CCOC(=O)N1CCN(c2c(F)cc3c(=O)c(C(=O)O)cn4c3c2SCC4)CC1 | > 50 | 6.25 (≈ 14.8 µM) | 0.39 (≈ 0.925 µM) | > 50 | 6.25 (≈ 14.8 µM) | 6.25 (≈ 14.8 µM)
31 | O=C(O)c1cn2c3c(c(N4CCNCC4)c(F)cc3c1=O)SCC2 | 1.56 (≈ 4.46 µM) | 0.39 (≈ 1.12 µM) | 0.78 (≈ 2.23 µM) | 12.5 (≈ 35.8 µM) | < 0.39 | < 0.39
32 | O=C(O)c1cn2c3c(c(Cl)c(F)cc3c1=O)[S+]([O-])CC2 (stereo not drawn) | > 100 | > 100 | > 100 | > 100 | > 100 | > 100
33 | O=C(O)c1cn2c3c(c(N4CCN(CC(F)(F)F)CC4)c(F)cc3c1=O)SCC2 | > 50 | > 50 | 0.39 (≈ 0.904 µM) | > 50 | > 50 | > 50
34 | O=C(O)c1cn2c3c(cc(F)c(N4CCNCC4)c3c1=O)SCC2 | > 100 | > 100 | > 100 | > 100 | > 100 | > 100
35 | O=C(O)c1cn2c3c(cccc3c1=O)S(=O)(=O)CC2 | > 100 | 100 (≈ 358 µM) | > 100 | 100 (≈ 358 µM) | > 100 | > 100
36 | O=C(O)c1cn2c3c(c(N4CCN(C(=O)C(F)(F)F)CC4)c(F)cc3c1=O)SCC2 | 1.56 (≈ 3.5 µM) | < 0.39 | 1.56 (≈ 3.5 µM) | 12.5 (≈ 28.1 µM) | < 0.39 | < 0.39
